Type in all cases: cell-based, human
Experiment [1] has as its system apical membrane of airway epithelial cells. The following applies: 16HBE14o− cells on transwell filters 7–10 d after confluence, confocal. The procedure, abridged: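 Samples were 16HBE14o− filters (7–10 d post-confluence) or primary nasal cultures (air-liquid interface, 40–50 d). Fixation was 4% paraformaldehyde, 5–20 min, room temperature. Blocking used milk/BSA/Triton (16HBE14o−) or 10–20% goat serum (primary). Primary antisera ran 4–12 h: ezrin 1:300, ZO-1 1:200, EBP50 1:500 or 1:200, YAP65 1:300 or 1:200. Primary cultures also got 70 nM FITC-phalloidin. Texas red/FITC secondaries, XZ confocal imaging.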

Another experiment concerns c-Yes. The following applies: 16HBE14o− on transwell filters, mouse anti–c-Yes (1:100), XZ confocal. The procedure, abridged: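 16HBE14o− clones stably expressing GFP-YAP65 chimeras were selected with G418 and screened by fluorescence and anti-GFP blot. Cells were grown to confluence on transwell filters and fixed in 4% paraformaldehyde. After blocking (milk/BSA/0.1% Triton X-100, 3 h), they were stained with mouse anti-c-Yes (1:100) and fluorescent secondary antiserum, then scanned in XZ by confocal microscopy. At least two independent clones per line were analysed.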

The test system of the next experiment is EBP50. Briefly: coimmunoprecipitation with EBP50 antisera from 16HBE14o− lysates. The conditions noted are these: 16HBE14o− lysates (wild type or stably expressing GFP chimera), immunoblot. An outline of the steps:
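16HBE14o− cells were wild type or stable lines expressing GFP-YAP65 or GFP-YAP65 lacking the last four residues (G418 400 µg/ml; ≥2 clones). Cells were lysed in RIPA. Rabbit anti-EBP50, preimmune serum or normal rabbit IgG (2 µg) was prebound to protein A beads. Lysate (~300 µg or ~200 µg) was incubated for 4–12 h at 4°C. Beads washed three times in RIPA; 10% SDS-PAGE; immunoblot with anti-YAP65 or anti-ezrin (1:1,000); 10–20% input.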
In general terms: In western blotting, separated proteins are transferred to a membrane and probed.

B1: EBP50: ERM-binding phosphoprotein 50 kD; two PDZ domains (protein)
chain: MSADAAAGAPLPRLCCLEKGPNGYGFHLHGEKGKLGQYIRLVEPGSPAEKAGLLAGDRLVEVNGENVEKETHQQVVSRIRAALNAVRLLVVDPETDEQLQKLGVQVREELLRAQEAPGQAEPPAAAEVQGAGNENEPREADKSHPEQRELRPRLCTMKKGPSGYGFNLHSDKSKPGQFIRSVDPDSPAEASGLRAQDRIVEVNGVCMEGKQHGDVVSAIRAGGDETKLLVVDRETDEFFKKCRVIPSQEHLNGPLPVPFTNGEIQKENSREALAEAALESPRPALVRSASSDTSEELNSQDSPPKQDSTAPSSTSSSDPILDFNISLAMAKERAHQKRSSKRAPQMDWSKKNELFSNL
modifications: left off: GST, end not stated, kept
As for B1, the “localization of endogenous protein” value in experiment [1] was “preferentially accumulated at the apical membrane”.

B2: GFP-YAP65: GFP fused in-frame with YAP65 (protein)
chain: MDPGQQPPPQPAPQGQGQPPSQPPQGQGPPSGPGQPAPAATQAAPQAPPAGHQIVHVRGDSETDLEALFNAVMNPKTANVPQTVPMRLRKLPDSFFKPPEPKSHSRQASTDAGTAGALTPQHVRAHSSPASLQLGAVSPGTLTPTGVVSGPAATPTAQHLRQSSFEIPDDVPLPAGWEMAKTSSGQRYFLNHIDQTTTWQDPRKAMLSQMNVTAPTSPPVQQNMMNSASAMNQRISQSAPVKQPPPLAPQSPQGGVMGGSNSNQQQQMRLQQLQMEKERLRLKQQELLRQVRPQELALRSQLPTLEQDGGTQNPVSSPGMSQELRTMTTNSSDPFLNSGTYHSRDESTDSGLSMSSYSVPRTPDDFLNSVDEMDTGDTINQSTLPSQQNRFPDYLEAIPGTNVDLGTLEGDGMNIEGEELMPSLQEALSSDILNDMESVLAATKLDKESFLTWL
modifications: left off: GFP, end not stated, kept
Take B2: the “c-Yes distribution in cells stably overexpressing the chimera” value in the experiment with c-Yes is “c-Yes was accumulated at the apical membrane”. In addition, the “presence in EBP50 immunoprecipitates” value in the experiment with EBP50 is “present in EBP50 immunoprecipitates”.
